# High-throughput results as filed in PubChem.
# esBAF inh: Bmi1 luciferase reporter increase in mESCs, primary screen, esBAF inhibitor project, mouse ES cells, Bmi1 luciferase knock-in, single point; 24 h; 100% = twice the neutral-well signal; reporter increase, % at 12.5 µM; 350,000 compounds, 2% hits; in the data active = activation above about 40%; inconclusive = no clear call, values can overlap the other calls;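 note: 0% = median of the plate's neutral control wells and 100% = double that signal; a rise in the Bmi1 reporter signal indicates esBAF inhibition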
# SMARCA2 activ: SMARCA2 (BRM) function activators, primary screen, cell-based, luminescence, high throughput; MG213 cells, MMTV-luciferase reporter, dexamethasone, overnight; AID 652017, 2013; 370,000 compounds, 1% hits; activation, % at 9.1 µM; in the data active = activation above about 7.8%;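 note: 0% = vehicle wells and 100% = reference activator wells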
# ASAP1 GAP inh: inhibitors of human ASAP1 ArfGAP activity, primary screen, biochemical, fluorescence polarization; Arf-GAP with SH3 domain, ANK repeat and PH domain-containing protein 1 (Homo sapiens), …; ASAP1-stimulated ARF1 GTP hydrolysis, GDP FP detection; inhibition, % at 16.5 µM; 360,000 compounds, 0.19% hits; in the data active = inhibition above about 25%;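 note: 0% = vehicle with enzyme and substrate and 100% = no enzyme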
# Target sequence (Q9ULH1 325-724 limits assumed): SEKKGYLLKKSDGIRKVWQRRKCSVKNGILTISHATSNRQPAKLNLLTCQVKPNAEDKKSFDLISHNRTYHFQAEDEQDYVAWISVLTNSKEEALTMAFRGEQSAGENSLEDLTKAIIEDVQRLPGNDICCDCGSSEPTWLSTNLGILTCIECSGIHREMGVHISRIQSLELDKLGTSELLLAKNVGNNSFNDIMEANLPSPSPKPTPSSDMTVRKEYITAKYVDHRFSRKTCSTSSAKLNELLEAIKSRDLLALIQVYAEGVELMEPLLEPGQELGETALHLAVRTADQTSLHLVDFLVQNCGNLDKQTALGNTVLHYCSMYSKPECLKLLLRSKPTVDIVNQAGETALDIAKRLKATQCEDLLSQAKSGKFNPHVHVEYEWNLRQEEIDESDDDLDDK
# ARFGAP1 inh: inhibitors of rat ARFGAP1 GAP activity, primary screen, biochemical, fluorescence polarization, GDP tracer; Arfgap1-stimulated ARF1 GTP hydrolysis, GDP FP detection; inhibition, % at 16.5 µM; 360,000 compounds, 0.26% hits;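 active = inhibition above a per-plate limit, mean inhibition of low control wells plus 3 SD, cut at about 25% in these data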;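 note: 0% = DMSO wells with enzyme and 100% = wells lacking Arfgap1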
# Target sequence (Q62848 1-136 limits assumed): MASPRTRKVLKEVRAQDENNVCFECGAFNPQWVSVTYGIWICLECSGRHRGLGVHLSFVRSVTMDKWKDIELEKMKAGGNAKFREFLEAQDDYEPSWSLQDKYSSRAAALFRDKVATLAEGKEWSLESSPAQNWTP
#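 Material: rat Arfgap1 GAP domain (His6, aa 1-136), purified enzyme. Also added: human ARF1(Δ1-17)-GTP substrate. Compound dosing: 16.5 µM single point, 1.26% DMSO. Timing: enzyme reaction 120 min at 25 °C after 20 min preincubation. Signal: GDP detection by fluorescence polarization. Read-out basis: percent inhibition of GAP-stimulated GDP formation, scaled between DMSO and no-Arfgap1 medians.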
# The depositor's hits bear a star; ? = inconclusive; · = no result shown; ! = not confirmed by another sample. Compounds with a hit are over-represented: about 2.6% of the library has one in this group of screens.
SMILES,esBAF inh,SMARCA2 activ,ASAP1 GAP inh,ARFGAP1 inh
COc1ccc(CCn2c(-c3ccc(C(C)(C)C)cc3)n[nH]c2=S)cc1OC,·,7.9*,-6.8,7.5
COCC(=O)Nc1ccc2c(c1)[C@@H]1C[C@@H](CC(=O)NCc3ccc(-c4ccccc4)cc3)O[C@H](CO)[C@@H]1O2,2.9,·,·,·
O=C(NCc1ccccc1C(F)(F)F)c1cccc2c1C(=O)c1ccc(N3CCC(N4CCCCC4)CC3)cc1S2(=O)=O,-5.6,19.6*,1.4,7.0
Cc1ccc(CNC(=O)NC2CCCCC2)cc1,·,3.1,22.6,7.7
Cc1ccc(Nc2n[nH]c(=S)s2)cc1C,50.9*,7.5,11.4,4.2
Cc1c(OCC(F)(F)F)ccnc1CS(=O)c1nc2ccccc2[nH]1 (configuration not stated),47.7*!,0.0,7.2,-1.1
CCCN(C)C[C@H]1OCCCC[C@H](C)Oc2ccc(NS(=O)(=O)c3c(C)noc3C)cc2C(=O)N([C@@H](C)CO)C[C@@H]1C,-3.7,·,·,·
COc1cccc(CN(C)C(=O)c2cc(COc3c(F)cccc3F)on2)c1,2.6,3.1,7.2,11.2
C[C@H]1CCCCO[C@H](CN(C)S(=O)(=O)c2ccc(F)cc2)[C@@H](C)CN([C@@H](C)CO)C(=O)c2cc(NC(=O)CCC(F)(F)F)ccc2O1,-1.6,·,·,·
Cc1ccc(-c2nnc(-c3cccnc3)o2)cc1,19.8,2.2,5.4,-3.6
Cc1ccc(NC(=O)NC(=O)CN2CCC(C(N)=O)CC2)c(C)c1,43.2*,5.5,-14.0,-5.1
Cc1ccc(-c2csc(NC(=O)N3CCOCC3)n2)cc1,83.5*,-3.3,5.6,1.2
CCCNC(=O)N1C[C@@H](O)COC[C@@H]2O[C@@H](CC(=O)N3CCOCC3)CC[C@H]21,-1.9,·,·,·
O=C(CSC1=NS(=O)(=O)c2ccccc21)Nc1ccccc1,50.1*,-0.5,6.0,0.3
Cc1c(C(=O)Nc2nc3ccccc3[nH]2)oc2c(Cl)cccc12,48.8*,2.1,10.1,9.0
O=C(CCCOc1ccccc1)Nc1ccccc1C(F)(F)F,6.2,-0.9,-17.7,-3.9
Cc1ccc(S(=O)(=O)Nc2cccc3c2O[C@@H](CN(C)Cc2ccc(C(=O)O)cc2)[C@H](C)CN([C@@H](C)CO)C3=O)cc1,5.5,·,·,·
COc1ccc(C(=O)Nc2ccc3c(c2)OCCO3)cc1Br,48.2*,4.3,-12.5,9.6
CCN(CC)S(=O)(=O)c1ccc(Nc2ccc(-c3ccc4c(c3)OCCO4)nn2)cc1,·,8.6*,3.7,8.0
Cc1ccc(S(=O)(=O)Nc2cccc3c2O[C@@H](CN(C)Cc2ccc(Cl)c(Cl)c2)[C@@H](C)CN([C@@H](C)CO)C3=O)cc1,-5.0,·,·,·
Cc1ccccc1S(=O)(=O)N1[C@@H](C#N)[C@@H](c2ccc(-c3ccccc3)cc2)[C@@H]1CO,3.9,·,·,·
CCCOc1ccc(C(=O)Nc2ccccc2[N+](=O)[O-])cc1,63.8*,1.9,-0.7,-7.3
O=C(C[C@@H]1C=C[C@@H](NS(=O)(=O)c2ccc(F)cc2)[C@H](CO)O1)NCCN1CCCCC1,1.5,·,·,·
COc1cc(NC(=O)c2ccc(N3CCCC3=O)cc2)cc(OC)c1,59.0*,-0.9,-10.2,-10.9
C/C(=N\NC(=O)c1ccc(Cn2cc(Br)cn2)o1)c1cccc(NC(=O)C(C)(C)C)c1,3.6,2.8,-3.7,-6.1
SMILES,esBAF inh,SMARCA2 activ,ASAP1 GAP inh,ARFGAP1 inh
Cc1ccccc1C(=O)Nc1cccc(-c2ccc(N3CCOCC3)nn2)c1,59.8*,1.7,6.3,2.2
CC(C)NC(=O)Nc1ccc2c(c1)CC(=O)N([C@@H](C)CO)C[C@H](C)[C@@H](CN(C)C(=O)Nc1ccc(C(F)(F)F)cc1)O2,3.3,·,·,·
O=C(Nc1ccc(Cl)cc1)N[C@H]1CC[C@H](CCn2cc(Cc3ccccc3)nn2)O[C@@H]1CO,11.1,·,·,·
N#Cc1nc(COc2cccc(Cl)c2)oc1NCc1ccco1,50.8*,5.2,-6.4,-5.2
CC(C)NC(=O)N(C)C[C@H]1Oc2cc(C#CC3CC3)ccc2S(=O)(=O)N([C@@H](C)CO)C[C@@H]1C,-5.0,·,·,·
O=C(NCCn1ccc2ccccc21)c1ccc2c(c1)OCO2,52.1*,4.5,-4.8,-7.6
CC(=O)Nc1nc2ccc(Br)cc2s1,62.2*,1.8,5.1,19.1
Cc1cc(=O)n2[nH]c(-c3ccc(Cl)cc3)cc2n1,?,7.8*,-5.2,-3.7
CC1(C)Cc2c(sc(NC(=O)C(=O)N3CCCC3)c2C(N)=O)CO1,·,-4.0,-9.9,-6.3
C/C(=N\NC(=O)c1ccccc1)c1ccc(NC(=O)c2cccs2)cc1,·,2.4,-2.5,2.2
COc1cc(/C=N/N2CCOCC2)ccc1OCc1ccccc1,60.9*,-0.5,2.1,5.4
O=C(NCCc1ccccc1)c1ccc2c(c1)OCO2,-74.0,-3.9,-5.8,1.2
CSCC[C@H](NC(=O)C1CCC(CNC(=O)[C@@H]2CCCN2C(=O)OC(C)(C)C)CC1)C(=O)O (some centres not stated),-2.5,1.1,1.4,-6.1
CO[C@@H]1CN(C)C(=O)c2ccc(NC(=O)Nc3ccccc3Cl)cc2OC[C@@H](C)N(C)C[C@H]1C,4.9,·,·,·
COC(=O)c1ccc(NC(=O)CSc2nc(=O)cc(N)n2-c2ccccc2)cc1,-1.8,0.5,-0.3,1.7
O=C(CNc1ccc(Br)cc1)c1ccccc1,28.6,1.5,6.4,5.4
C[C@@H]1CN([C@@H](C)CO)C(=O)c2cc(C3=CCCC3)cnc2O[C@@H]1CN(C)C(=O)NC1CCCC1,-3.3,·,·,·
C[C@@H]1CN([C@@H](C)CO)S(=O)(=O)c2ccc(C#CC(C)(C)O)cc2O[C@@H]1CN(C)C,-1.7,·,·,·
CO[C@@H]1CN(C)C(=O)c2ccc(NC(=O)c3nc4ccccc4s3)cc2OC[C@@H](C)N(Cc2cccnc2)C[C@@H]1C,12.2,·,·,·
COc1ccc(N=CC2=C(O)CC(C)(C)CC2=O)cc1,49.4*,6.5,-4.1,-9.1
CC=Cc1ccc2n(c1=O)C[C@H]1[C@H](CO)[C@@H](C(=O)NCCC)N(Cc3cccc(F)c3)[C@@H]21 (mixture of isomers),8.4,·,·,·
CC(C)NC(=O)N(C)C[C@H]1OCCCC[C@H](C)Oc2ccc(NC(=O)c3ccncc3)cc2C(=O)N([C@@H](C)CO)C[C@@H]1C,-4.2,·,·,·
OCc1ccccc1OCCCOc1cccc2cccnc12,43.5*,2.9,13.1,4.0
C[C@H](CO)N1C[C@H](C)[C@@H](CN(C)C(=O)c2ccccc2)Oc2ncc(-c3ccc(C#N)cc3)cc2C1=O,3.7,·,·,·
CNc1cccc(-c2ccc(C(C)=O)s2)n1,52.7*,3.2,-7.5,7.3
C/C(=N\NC(=O)c1cccs1)c1c(O)cc(C)oc1=O,62.7*,3.8,-4.3,9.2
CCOC(=O)C1(Cc2cccc(OC)c2)CCCN(C(=O)CNC(C)=O)C1 (configuration not stated),64.6*,7.1,-12.4,-7.4
O=C(C[C@H]1CC[C@H](NC(=O)Nc2ccc(F)cc2)[C@H](CO)O1)NCCN1CCCC1,1.8,·,·,·
CCCCOC(=O)Nc1ccc(C)c(Cl)c1,56.8*,3.8,6.5,5.2
